# Measurements taken from ChEMBL document CHEMBL2331542, “Synthesis and in vitro antibacterial activity of quinolone/naphthyridone derivatives containing 3-alkoxyimino-4-(methyl)aminopiperidine scaffolds” (2013).
# Legend:
# Assay type in all cases: functional
# Escherichia coli [1] = assay: Antibacterial activity against extended-spectrum beta-lactamase-producing Escherichia coli isolate 12-4
# How it was run: (§1)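 MIC determined in vitro by a standard technique and defined as the lowest compound concentration giving complete inhibition of bacterial growth. The Gram-positive and Gram-negative panels were tested alongside gemifloxacin, levofloxacin and ciprofloxacin reference drugs.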
# Escherichia coli [2] = assay: Antibacterial activity against extended-spectrum beta-lactamase-producing Escherichia coli isolate 12-2; how it was run: as §1
# Escherichia coli [3] = assay: Antibacterial activity against extended-spectrum beta-lactamase-producing Escherichia coli isolate 12-1; how it was run: as §1
# Escherichia coli [4] = assay: Antibacterial activity against Escherichia coli isolate 12-5; how it was run: as §1
# Escherichia coli [5] = assay: Antibacterial activity against Escherichia coli isolate 12-4; how it was run: as §1
# Escherichia coli [6] = assay: Antibacterial activity against Escherichia coli isolate 12-1; how it was run: as §1
# Escherichia coli [7] = assay: Antibacterial activity against Escherichia coli ATCC 25922; how it was run: as §1
# Streptococcus pneumoniae [8] = assay: Antibacterial activity against Streptococcus pneumoniae isolate 12-5; how it was run: as §1
# Streptococcus pneumoniae [9] = assay: Antibacterial activity against Streptococcus pneumoniae isolate 12-2; how it was run: as §1
# [10] = test system: Staphylococcus epidermidis; assay: Antibacterial activity against methicillin-resistant Staphylococcus epidermidis isolate 12-35
# How it was run: (§2)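 MIC determined in vitro by standard techniques, defined as the lowest compound concentration giving complete inhibition of bacterial growth. Gemifloxacin, levofloxacin and ciprofloxacin were tested alongside as reference drugs.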
# [11] = test system: Staphylococcus epidermidis; assay: Antibacterial activity against methicillin-resistant Staphylococcus epidermidis isolate 12-33; how it was run: as §2
# [12] = test system: Staphylococcus epidermidis; assay: Antibacterial activity against methicillin-resistant Staphylococcus epidermidis isolate 12-5; how it was run: as §2
# [13] = test system: Staphylococcus epidermidis; assay: Antibacterial activity against methicillin-sensitive Staphylococcus epidermidis isolate 12-3; how it was run: as §1
# [14] = test system: Staphylococcus epidermidis; assay: Antibacterial activity against methicillin-sensitive Staphylococcus epidermidis isolate 12-2; how it was run: as §1
# [15] = test system: Staphylococcus epidermidis; assay: Antibacterial activity against methicillin-sensitive Staphylococcus epidermidis isolate 12-1; how it was run: as §1
# Staphylococcus aureus [16] = assay: Antibacterial activity against methicillin-resistant Staphylococcus aureus isolate 12-15; how it was run: as §2
# Staphylococcus aureus [17] = assay: Antibacterial activity against methicillin-resistant Staphylococcus aureus isolate 12-13; how it was run: as §2
# Staphylococcus aureus [18] = assay: Antibacterial activity against methicillin-resistant Staphylococcus aureus isolate 12-3; how it was run: as §2
# Staphylococcus aureus [19] = assay: Antibacterial activity against methicillin-sensitive Staphylococcus aureus isolate 12-10; how it was run: as §1
# Staphylococcus aureus [20] = assay: Antibacterial activity against methicillin-sensitive Staphylococcus aureus isolate 12-7; how it was run: as §1
# Staphylococcus aureus [21] = assay: Antibacterial activity against methicillin-sensitive Staphylococcus aureus isolate 12-6; how it was run: as §1
# Staphylococcus aureus [22] = assay: Antibacterial activity against Staphylococcus aureus […]; how it was run: as §1
# Pseudomonas aeruginosa [23] = assay: Antibacterial activity against Pseudomonas aeruginosa isolate 12-2; how it was run: as §1
# Pseudomonas aeruginosa [24] = assay: Antibacterial activity against Pseudomonas aeruginosa isolate 12-1; how it was run: as §1
# Pseudomonas aeruginosa [25] = assay: Antibacterial activity against Pseudomonas aeruginosa ATCC 27853; how it was run: as §1
# Klebsiella pneumoniae [26] = assay: Antibacterial activity against extended-spectrum beta-lactamase-producing Klebsiella pneumoniae isolate 12-4; how it was run: as §1
# Klebsiella pneumoniae [27] = assay: Antibacterial activity against extended-spectrum beta-lactamase-producing Klebsiella pneumoniae isolate 12-2; how it was run: as §1
# Klebsiella pneumoniae [28] = assay: Antibacterial activity against extended-spectrum beta-lactamase-producing Klebsiella pneumoniae isolate 12-1; how it was run: as §1
# Klebsiella pneumoniae [29] = assay: Antibacterial activity against Klebsiella pneumoniae isolate 12-4; how it was run: as §1
# Klebsiella pneumoniae [30] = assay: Antibacterial activity against Klebsiella pneumoniae isolate 12-2; how it was run: as §1
# Klebsiella pneumoniae [31] = assay: Antibacterial activity against Klebsiella pneumoniae isolate 12-1; how it was run: as §1
SMILES,MIC (Escherichia coli [1]),MIC (Escherichia coli [2]),MIC (Escherichia coli [3]),MIC (Escherichia coli [4]),MIC (Escherichia coli [5]),MIC (Escherichia coli [6]),MIC (Escherichia coli [7]),MIC (Streptococcus pneumoniae [8]),MIC (Streptococcus pneumoniae [9]),MIC [10],MIC [11],MIC [12],MIC [13],MIC [14],MIC [15],MIC (Staphylococcus aureus [16]),MIC (Staphylococcus aureus [17]),MIC (Staphylococcus aureus [18]),MIC (Staphylococcus aureus [19]),MIC (Staphylococcus aureus [20]),further results
CCO/N=C1\CN(c2nc3c(cc2F)c(=O)c(C(=O)O)cn3C2CC2)CCC1NC (stereo not given),32 µg/mL,> 128 µg/mL,> 128 µg/mL,> 128 µg/mL,> 128 µg/mL,32 µg/mL,4 µg/mL,0.25 µg/mL,0.25 µg/mL,1 µg/mL,0.25 µg/mL,1 µg/mL,1 µg/mL,4 µg/mL,1 µg/mL,4 µg/mL,4 µg/mL,4 µg/mL,0.5 µg/mL,32 µg/mL,MIC (Staphylococcus aureus [21]): 0.25 µg/mL; MIC (Staphylococcus aureus [22]): 0.5 µg/mL; MIC (Pseudomonas aeruginosa [23]): 128 µg/mL; MIC (Pseudomonas aeruginosa [24]): 128 µg/mL; MIC (Pseudomonas aeruginosa [25]): 4 µg/mL; MIC (Klebsiella pneumoniae [26]): > 128 µg/mL; MIC (Klebsiella pneumoniae [27]): > 128 µg/mL; MIC (Klebsiella pneumoniae [28]): 64 µg/mL; MIC (Klebsiella pneumoniae [29]): 2 µg/mL; MIC (Klebsiella pneumoniae [30]): 4 µg/mL; MIC (Klebsiella pneumoniae [31]): 4 µg/mL
CO/N=C1\CN(c2c(F)cc3c(=O)c(C(=O)O)cn4c3c2OC[C@@H]4C)CCC1N (stereo not given in full),16 µg/mL,> 128 µg/mL,128 µg/mL,128 µg/mL,> 128 µg/mL,4 µg/mL,8 µg/mL,0.5 µg/mL,0.5 µg/mL,0.5 µg/mL,0.5 µg/mL,0.5 µg/mL,0.5 µg/mL,1 µg/mL,0.5 µg/mL,1 µg/mL,1 µg/mL,1 µg/mL,0.25 µg/mL,64 µg/mL,MIC (Staphylococcus aureus [21]): 0.5 µg/mL; MIC (Staphylococcus aureus [22]): 0.5 µg/mL; MIC (Pseudomonas aeruginosa [23]): 16 µg/mL; MIC (Pseudomonas aeruginosa [24]): 16 µg/mL; MIC (Pseudomonas aeruginosa [25]): 32 µg/mL; MIC (Klebsiella pneumoniae [26]): 128 µg/mL; MIC (Klebsiella pneumoniae [27]): 16 µg/mL; MIC (Klebsiella pneumoniae [28]): 0.5 µg/mL; MIC (Klebsiella pneumoniae [29]): 1 µg/mL; MIC (Klebsiella pneumoniae [30]): 1 µg/mL; MIC (Klebsiella pneumoniae [31]): 8 µg/mL
CCO/N=C1\CN(c2c(F)cc3c(=O)c(C(=O)O)cn(C4CC4)c3c2OC)CCC1NC (stereo not given),32 µg/mL,> 128 µg/mL,> 128 µg/mL,> 128 µg/mL,> 128 µg/mL,8 µg/mL,16 µg/mL,1 µg/mL,0.25 µg/mL,1 µg/mL,1 µg/mL,1 µg/mL,0.5 µg/mL,1 µg/mL,0.5 µg/mL,0.25 µg/mL,0.25 µg/mL,0.25 µg/mL,0.125 µg/mL,32 µg/mL,MIC (Staphylococcus aureus [21]): 0.25 µg/mL; MIC (Staphylococcus aureus [22]): 0.125 µg/mL; MIC (Pseudomonas aeruginosa [23]): 16 µg/mL; MIC (Pseudomonas aeruginosa [24]): 16 µg/mL; MIC (Pseudomonas aeruginosa [25]): 16 µg/mL; MIC (Klebsiella pneumoniae [26]): > 128 µg/mL; MIC (Klebsiella pneumoniae [27]): 32 µg/mL; MIC (Klebsiella pneumoniae [28]): 32 µg/mL; MIC (Klebsiella pneumoniae [29]): 2 µg/mL; MIC (Klebsiella pneumoniae [30]): 4 µg/mL; MIC (Klebsiella pneumoniae [31]): 4 µg/mL
CCO/N=C1\CN(c2c(F)cc3c(=O)c(C(=O)O)cn(C4CC4)c3c2F)CCC1NC (stereo not given),16 µg/mL,> 128 µg/mL,> 128 µg/mL,> 128 µg/mL,> 128 µg/mL,8 µg/mL,16 µg/mL,1 µg/mL,0.5 µg/mL,1 µg/mL,1 µg/mL,1 µg/mL,0.5 µg/mL,1 µg/mL,0.5 µg/mL,0.5 µg/mL,0.5 µg/mL,0.5 µg/mL,0.125 µg/mL,128 µg/mL,MIC (Staphylococcus aureus [21]): 0.5 µg/mL; MIC (Staphylococcus aureus [22]): 0.5 µg/mL; MIC (Pseudomonas aeruginosa [23]): 16 µg/mL; MIC (Pseudomonas aeruginosa [24]): 16 µg/mL; MIC (Pseudomonas aeruginosa [25]): 16 µg/mL; MIC (Klebsiella pneumoniae [26]): > 128 µg/mL; MIC (Klebsiella pneumoniae [27]): 16 µg/mL; MIC (Klebsiella pneumoniae [28]): 16 µg/mL; MIC (Klebsiella pneumoniae [29]): 1 µg/mL; MIC (Klebsiella pneumoniae [30]): 1 µg/mL; MIC (Klebsiella pneumoniae [31]): 2 µg/mL
CNC1CCN(c2nc3c(cc2F)c(=O)c(C(=O)O)cn3-c2ccc(F)cc2F)C/C1=N\OC (stereo not given),32 µg/mL,> 128 µg/mL,> 128 µg/mL,> 128 µg/mL,> 128 µg/mL,8 µg/mL,0.125 µg/mL,0.06 µg/mL,0.06 µg/mL,0.015 µg/mL,0.015 µg/mL,0.015 µg/mL,0.125 µg/mL,0.5 µg/mL,0.125 µg/mL,0.03 µg/mL,0.03 µg/mL,0.03 µg/mL,0.03 µg/mL,0.06 µg/mL,MIC (Staphylococcus aureus [21]): 0.03 µg/mL; MIC (Staphylococcus aureus [22]): 0.125 µg/mL; MIC (Pseudomonas aeruginosa [23]): 8 µg/mL; MIC (Pseudomonas aeruginosa [24]): 4 µg/mL; MIC (Pseudomonas aeruginosa [25]): 8 µg/mL; MIC (Klebsiella pneumoniae [26]): 1 µg/mL; MIC (Klebsiella pneumoniae [27]): 32 µg/mL; MIC (Klebsiella pneumoniae [28]): 64 µg/mL; MIC (Klebsiella pneumoniae [29]): 1 µg/mL; MIC (Klebsiella pneumoniae [30]): 1 µg/mL; MIC (Klebsiella pneumoniae [31]): 1 µg/mL
